STAT1 activator – activators of IFN-gamma induced STAT1 signaling | AID 932 | NIH 3T3 STAT1-luciferase reporter, luminescence; 100% = IFN-gamma alone, no compound | activation (% of control), % at 5.5 µM | hit rate 2.6% among 200,000;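 active = activation above the screen-wide mean activation plus 3 SD, cut at about 130% in these data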;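 note: raw ratio to IFN-gamma control signal so 100% means no change and 0% no light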
STAT3 activator – activators of IL-6 induced STAT3 signaling | hit rate 0.91% among 190,000 | activation (% of control), % at 5.6 µM | U3A cells, IL-6 STAT3-luciferase reporter, luminescence; 100% = signal with IL-6 EC80 alone;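 active = activation above the screen-wide mean of compound activation plus 3 SD, cut at about 130% in these data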;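 note: 0% = background luminescence of wells with medium and substrate only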
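system = STAT3-luciferase reporter U3A cells | reagent = IL-6 stimulus at 33 ng/mL final | timing = 1 h compound pre-exposure, 6 h IL-6 stimulation, 37 °C | measured by = luminescence | evaluation = % activation versus median of IL-6-stimulated wells | control set = IL-6-only wells as 100% reference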
STAT3 inh – reduces IL-6 driven STAT3 reporter signal. inhibition, % at 5.5 µM. U3A cells, IL-6 STAT3-luciferase reporter, luminescence; host cell line lacks STAT1. hit rate 0.89% among 190,000;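 active = inhibition above the mean inhibition across all screened compounds plus 3 SD, cut at about 44% in these data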;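 note: 0% = DMSO only wells and 100% = 100 µM nifuroxazide control wells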
STAT1 inh – STAT1 signaling inhibition | NIH 3T3 STAT1-luciferase reporter, IFN-gamma, luminescence | inhibition, % at 5.5 µM | hit rate 0.35% among 200,000 | AID 920;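 active = inhibition above a set limit, the mean inhibition across all tested compounds plus 3 SD, cut at about 34% in these data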;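 note: 0% = IFN-gamma with DMSO and 100% = IFN-gamma with 300 µM nifuroxazide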
Active calls of the source: *; . = not tested or not shown. Rows were chosen to be rich in hits. Some 4.3% of all compounds tested hit in one or more screens of this group.

SMILES | STAT1 activator | STAT3 activator | STAT3 inh | STAT1 inh
CCc1ccc(C(=O)Nc2ccc(OC)c(S(=O)(=O)N3CCOCC3)c2)cc1 | 88.3 | 87.2 | 16.2 | 13.1
S=C(c1ccc(-c2cccc(Cl)c2)o1)N1CCCCC1 | 147.3* | 97.3 | 4.8 | -52.3
COc1ccc(-c2nc(CC(=O)O)cs2)cc1 | 99.0 | 99.8 | 3.8 | 1.1
Cc1cc(C)nc(N/C(=N\S(=O)(=O)Cc2ccccc2)Nc2ccccc2Br)n1 | 95.4 | 97.7 | 0.4 | 7.1
Cn1c(CC(=O)Nc2ccccc2)c(Sc2ccccc2)c2ccccc21 | 98.8 | 134.9* | -36.0 | 1.3
Cc1ccc(CN=c2c([N+](=O)[O-])nn(-c3ccc4c(c3)OCCO4)n2O)cc1 | 135.4* | 97.6 | 0.7 | -39.8
N#C/C(=N\Nc1cccc(Cl)c1)C(=O)c1ccccc1 | 93.7 | 94.9 | 12.4 | 7.0
C=CCNC(=S)Nc1cccc(N)c1 | 105.3 | 107.4 | 1.4 | -5.5
Cc1csc(NC(=O)/C=C/c2ccc3c(c2)OCO3)n1 | 59.0 | 27.5 | 88.0* | 43.6*
CCC(Sc1ncnc2c1nnn2-c1ccc(F)cc1)C(=O)OC (centres undefined) | 116.8 | 96.9 | 4.4 | -18.6
O=C(CSc1nc2ccc(NC(=O)CSc3nnnn3-c3ccccc3)cc2s1)Nc1ccccc1 | 106.3 | 88.8 | 16.3 | -7.0
O=C(Nc1ccc2nc3n(c(=O)c2c1)CCCCC3)c1ccccn1 | 145.2* | 105.2 | -6.2 | -47.1
CC(C)c1cc(C(=O)NCc2ccco2)no1 | 109.8 | 102.3 | 2.5 | -11.0
CCCCOC(=O)Nc1ccc(C(C)C)cc1 | 130.3* | 111.1 | -11.0 | -41.3
Cn1c(=O)c2ncn(CC(=O)N/N=C/c3ccco3)c2n(C)c1=O | 99.4 | 105.7 | -2.9 | 0.7
COCCN(C(=S)Nc1c(C)cc(C)cc1C)C(C)c1cccs1 (centres undefined) | 89.3 | 105.8 | -4.4 | 9.9
COc1ccccc1-c1ccc(SCc2ccccc2)nn1 | 118.9 | 94.0 | 11.6 | -20.2
COC(=O)N(C)c1nc2ccccc2s1 | 111.7 | 87.4 | 18.3 | -12.9
O=C(O)/C=C/c1ccc([N+](=O)[O-])o1 | 95.0 | 101.7 | 1.9 | 5.0
Cc1ccc(NC(=O)ON=C2CCCC2)cc1 | 129.6* | 103.5 | -3.8 | -33.3
CN(C(=O)c1cccnc1)c1nnc(-c2cnccn2)s1 | 116.6 | 95.2 | 9.6 | -17.9
CN(C)c1ccc(NC(=O)COC(=O)Cn2nnc3ccccc32)cc1 | 97.5 | 90.2 | 7.0 | 2.7
Clc1ccc2nc(N3CCN(c4ccccc4)CC3)sc2c1 | 137.0* | 97.8 | 5.4 | -40.1
CC(CCc1ccccc1)NCC(O)COc1ccccc1 (centres undefined) | 101.8 | 96.0 | 7.3 | -2.6
CC(NC(=O)C(=O)N/N=C\c1cccc([N+](=O)[O-])c1)c1ccccc1 (centres undefined) | 96.2 | 92.6 | 10.9 | 2.3
SMILES | STAT1 activator | STAT3 activator | STAT3 inh | STAT1 inh
CCC(Oc1ccccc1)C(=O)Nc1ccc(-c2nnc(-c3ccco3)o2)cc1 (centres undefined) | 133.4* | 95.8 | 6.2 | -36.3
O=C(Nc1ccc2c(c1)CCC2)c1ccc(Br)o1 | 119.6 | 92.8 | 14.0 | -21.3
O=c1c2cc(-c3ccccc3)sc2ncn1-n1cccc1 | 129.1* | 92.2 | 16.1 | -31.6
CCOc1ccc(C(C)=O)cc1CN1C(=O)C(=O)N(CC)C1=O | 100.7 | 107.3 | -9.4 | -0.6
COc1cccc(C(=O)/C=C/Nc2ccc(S(=O)(=O)Nc3cccc(C(C)=O)c3)cc2)c1 | 86.2 | 83.9 | 22.2 | 15.0
CN(C)c1ccc(NC(=O)CCCc2ccccc2)cc1 | 138.2* | 107.2 | -4.3 | -41.7
Clc1ccsc1-c1csc(-c2cccnc2)n1 | 128.9* | 130.6 | -27.2 | -31.2
COC(=O)CCc1sc(Nc2ccccc2)nc1-c1ccc(OC)cc1 | 138.3* | 109.3 | -12.6 | -41.9
O=C(/C=C/c1ccc2c(c1)OCO2)Nc1nc2ccccc2s1 | 146.2* | 97.2 | -1.7 | -50.7
C(#Cc1ccccc1)Cn1nnc2ccccc21 | 133.6* | 92.9 | 13.7 | -36.7
O=C(N/N=C1\CCc2ccccc21)c1ccccc1Cl | 131.2* | 99.0 | 5.0 | -35.2
O=C(CC12CC3CC(CC(C3)C1)C2)NC(=S)Nc1ccc(CN2CCOCC2)cc1 | 105.0 | 98.5 | 3.6 | -8.1
COc1ccc([N+](=O)[O-])cc1NC(=O)c1ccc(CN(c2ccccc2)S(C)(=O)=O)cc1 | 99.3 | 96.3 | 4.7 | 0.8
CC(=O)N1CCc2cc(S(=O)(=O)NCCC3=CCCCC3)ccc21 | 89.3 | 45.7 | 65.0* | 17.1
Cc1ccc(S(=O)(=O)N2CCCCC2)cc1NC(=O)COC(=O)Cc1cccc(C(F)(F)F)c1 | 94.1 | 85.7 | 23.4 | 6.4
COc1ccc(S(=O)(=O)N2Cc3ccccc3CC2C(=O)Nc2ccc3c(c2)OCO3)cc1 (centres undefined) | 106.5 | 110.0 | -8.1 | -7.1
COc1cc(SC)ccc1C(=O)NC(C)C | 107.9 | 92.7 | 14.2 | -8.1
CSc1ccc(/C=N/N2CCN(Cc3ccccc3)CC2)cc1 | 113.8 | 100.0 | 2.2 | -14.1
CCc1ccc(CN(C(=O)c2cc3ccccc3oc2=O)C2CCS(=O)(=O)C2)cc1 (centres undefined) | 129.2* | 117.8 | -18.5 | -32.5
CC(C)Oc1ccc(NC(=O)Oc2ccccc2)cc1 | 130.0* | 111.1 | -8.1 | -33.1
CCC(=O)Nc1ccccc1C(=O)OCC(=O)c1ccccc1 | 137.5* | 95.9 | 10.9 | -41.0
COc1ccc2c(CCNC(=O)c3ccc([N+](=O)[O-])cc3)c[nH]c2c1 | 105.5 | 89.2 | 19.9 | -8.2
Cc1nnc(NC(=O)c2cccc(F)c2)s1 | 106.9 | 94.1 | 15.5 | -7.6
COCCNC(=S)N/N=C1\CC(C)CC(C)(C)C1 (centres undefined) | 102.6 | 103.2 | 4.0 | -3.2
Cn1c(C(=O)NCc2ccccn2)cc2c(=O)n3ccccc3nc21 | 132.8* | 91.2 | 13.6 | -36.9
SMILES | STAT1 activator | STAT3 activator | STAT3 inh | STAT1 inh
O=C(c1cc2ccccc2oc1=O)N(Cc1ccccc1)Cc1ccc2c(c1)OCO2 | 111.1 | 134.9* | -37.5 | -6.5
Clc1ccccc1-c1nc(-c2cccnc2)no1 | 129.0* | 119.8 | -21.2 | -31.5
Cc1[nH]n(C(N)=S)c(=O)c1N=Nc1ccc(S(=O)(=O)N2CCCC2)cc1 | 100.7 | 97.5 | 6.2 | -1.3
c1cc2c(cc1C1=NNC(=NC3CC3)SC1)OCCO2 | 12.3 | 10.4 | 108.3* | 93.6*
CC(=O)Nc1ccc(/C(C)=N/NC(=O)c2ccncc2)cc1 | 113.7 | 102.7 | -3.6 | -14.6
CC(C)C(NC(=S)Nc1ccccc1)C(=O)O (centres undefined) | 104.2 | 99.9 | 1.4 | -5.1
O=c1c(Br)c(N2CCCC2)cnn1-c1ccccc1 | 142.6* | 101.7 | -4.6 | -47.9
Cn1c(=NC(=O)c2cccc([N+](=O)[O-])c2)sc2ccccc21 | 170.1* | 135.8* | -40.7 | -76.2
O=C(Nc1nccs1)c1ccc(-c2cccc([N+](=O)[O-])c2)o1 | 143.2* | 91.9 | 15.4 | -50.0
CC(=O)NCc1ccc(S(=O)(=O)NC(C(=O)O)C(C)C)cc1 (centres undefined) | 96.9 | 105.7 | -5.7 | 2.3
Cn1c(NC(=O)CCc2ccccc2)cc(=O)n(C)c1=O | 138.2* | 121.4 | -21.3 | -42.1
Cn1c(-c2nnn(-c3ccc(F)cc3)n2)cc2ccccc21 | 149.4* | . | . | -51.2

Compound activity as filed in PubChem.
